Assay results taken from ChEMBL document CHEMBL1759915, “Synthesis and anticancer effects of some novel pyrazolo[3,4-d]pyrimidine derivatives by generating reactive oxygen species in human breast adenocarcinoma cells” (Eur J Med Chem, 2011).
In brackets after ≈: the same amount, converted by molar mass.

Legend:
MCF7 [1] = test: Effect on hydrogen peroxide level in human MCF7 cells assessed per mg protein at 2 ug/ml by Wolf's method after 24 hrs (reference value: 12.50 +/- 1.54 nmol/mg of protein); type: functional
MCF7 [2] = test: Effect on SOD level in human MCF7 cells assessed per mg protein at 20 ug/ml after 24 hrs (reference value: 27.61+/- 3.72 U/mg of protein); type: functional
MCF7 [3] = test: Increase in SOD level in human MCF7 cells; type: functional, cell-based
MCF7 [4] = test: Effect on CAT level in human MCF7 cells assessed per mg protein at 10 ug/ml after 24 hrs (reference value: 7.90+/- 0.67 U/mg of protein); type: functional
MCF7 [5] = test: Effect on hydrogen peroxide level in human MCF7 cells assessed per mg protein at 20 ug/ml by Wolf's method after 24 hrs (reference value: 12.50 +/- 1.54 nmol/mg of protein); type: functional
MCF7 [6] = test: Increase in hydrogen peroxide level in human MCF7 cells; type: functional, cell-based
MCF7 [7] = test: Effect on RNA level in human MCF7 cells assessed per 10 '6 cells at 10 ug/ml after 24 hrs (reference value: 11.50 +/- 0.70 ug/10^6 cells); type: functional
Method in brief: (§1)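 After 24 h exposure of MCF-7 cells to compound at 2, 5, 10 or 20 µg/ml at 37 °C, nucleic acids were precipitated from cell homogenates. DNA was extracted and assayed by the Zhou et al. method, and RNA by a kit-derived procedure. Results given per 10⁶ cells as means ± S.E. of four experiments versus untreated control.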

MCF7 [8] = test: Decrease in RNA level in human MCF7 cells assessed per 10 '6 cells after 24 hrs relative to control; type: functional, cell-based; method in brief: as §1
MCF7 [9] = test: Decrease in CAT level in human MCF7 cells; type: functional, cell-based
MCF7 [10] = test: Effect on glutathione level in human MCF7 cells assessed per mg protein at 5 ug/ml by Ellman method after 24 hrs (reference value: 39.82 +/- 4.20 nmol/mg of protein); type: functional
MCF7 [11] = test: Decrease in DNA level in human MCF7 cells assessed per 10 '6 cells after 24 hrs relative to control; type: functional, cell-based; method in brief: as §1
MCF7 [12] = test: Decrease in glutathione level in human MCF7 cells; type: functional, cell-based
MCF7 [13] = test: Effect on SOD level in human MCF7 cells assessed per mg protein at 5 ug/ml after 24 hrs (reference value: 27.61+/- 3.72 U/mg of protein); type: functional
MCF7 [14] = test: Effect on DNA level in human MCF7 cells assessed per 10 '6 cells at 20 ug/ml after 24 hrs (reference value: 6.80 +/- 0.70 ug/10^6 cells); type: functional; method in brief: as §1
MCF7 [15] = test: Effect on hydrogen peroxide level in human MCF7 cells assessed per mg protein at 5 ug/ml by Wolf's method after 24 hrs (reference value: 12.50 +/- 1.54 nmol/mg of protein); type: functional
MCF7 [16] = test: Effect on glutathione level in human MCF7 cells assessed per mg protein at 20 ug/ml by Ellman method after 24 hrs (reference value: 39.82 +/- 4.20 nmol/mg of protein); type: functional
MCF7 [17] = test: Effect on glutathione peroxidase level in human MCF7 cells assessed per mg protein at 10 ug/ml after 24 hrs (reference value: 11.20 +/- 1.36 U/mg of protein); type: functional
MCF7 [18] = test: Effect on SOD level in human MCF7 cells assessed per mg protein at 2 ug/ml after 24 hrs (reference value: 27.61+/- 3.72 U/mg of protein); type: functional
MCF7 [19] = test: Effect on CAT level in human MCF7 cells assessed per mg protein at 5 ug/ml after 24 hrs (reference value: 7.90+/- 0.67 U/mg of protein); type: functional
MCF7 [20] = test: Effect on RNA level in human MCF7 cells assessed per 10 '6 cells at 20 ug/ml after 24 hrs (reference value: 11.50 +/- 0.70 ug/10^6 cells); type: functional; method in brief: as §1
MCF7 [21] = test: Effect on hydrogen peroxide level in human MCF7 cells assessed per mg protein at 10 ug/ml by Wolf's method after 24 hrs (reference value: 12.50 +/- 1.54 nmol/mg of protein); type: functional
MCF7 [22] = test: Effect on CAT level in human MCF7 cells assessed per mg protein at 2 ug/ml after 24 hrs (reference value: 7.90+/- 0.67 U/mg of protein); type: functional
MCF7 [23] = test: Effect on RNA level in human MCF7 cells assessed per 10 '6 cells at 2 ug/ml after 24 hrs (reference value: 11.50 +/- 0.70 ug/10^6 cells); type: functional; method in brief: as §1
MCF7 [24] = test: Effect on SOD level in human MCF7 cells assessed per mg protein at 10 ug/ml after 24 hrs (reference value: 27.61+/- 3.72 U/mg of protein); type: functional
MCF7 [25] = test: Effect on DNA level in human MCF7 cells assessed per 10 '6 cells at 10 ug/ml after 24 hrs (reference value: 6.80 +/- 0.70 ug/10^6 cells); type: functional; method in brief: as §1
MCF7 [26] = test: Decrease in glutathione peroxidase level in human MCF7 cells; type: functional, cell-based
MCF7 [27] = test: Effect on DNA level in human MCF7 cells assessed per 10 '6 cells at 5 ug/ml after 24 hrs (reference value: 6.80 +/- 0.70 ug/10^6 cells); type: functional; method in brief: as §1
MCF7 [28] = test: Effect on CAT level in human MCF7 cells assessed per mg protein at 20 ug/ml after 24 hrs (reference value: 7.90+/- 0.67 U/mg of protein); type: functional
MCF7 [29] = test: Effect on glutathione peroxidase level in human MCF7 cells assessed per mg protein at 20 ug/ml after 24 hrs (reference value: 11.20 +/- 1.36 U/mg of protein); type: functional
MCF7 [30] = test: Effect on glutathione peroxidase level in human MCF7 cells assessed per mg protein at 2 ug/ml after 24 hrs (reference value: 11.20 +/- 1.36 U/mg of protein); type: functional
MCF7 [31] = test: Effect on glutathione level in human MCF7 cells assessed per mg protein at 10 ug/ml by Ellman method after 24 hrs (reference value: 39.82 +/- 4.20 nmol/mg of protein); type: functional
MCF7 [32] = test: Effect on RNA level in human MCF7 cells assessed per 10 '6 cells at 5 ug/ml after 24 hrs (reference value: 11.50 +/- 0.70 ug/10^6 cells); type: functional; method in brief: as §1
MCF7 [33] = test: Effect on glutathione peroxidase level in human MCF7 cells assessed per mg protein at 5 ug/ml after 24 hrs (reference value: 11.20 +/- 1.36 U/mg of protein); type: functional
MCF7 [34] = test: Antiproliferative activity against human MCF7 cells after 24 hrs by MTT assay; type: functional, cell-based; settings: for IC50: MCF7, 24 h
Method in brief: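 MCF-7 cells (DMEM, 10% heat-inactivated FCS, penicillin/streptomycin, 37 °C, 5% CO2) plated at 0.65 × 10⁵ cells/well and given 24 h to attach. Exposed to compound or cisplatin at 2, 5, 10 or 20 µg/ml for 24 h at 37 °C. MTT added for 4 h, formazan dissolved in DMSO, absorbance read at 570 nm. Viability taken relative to untreated cells and IC50 derived.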

MCF7 [35] = test: Effect on glutathione level in human MCF7 cells assessed per mg protein at 2 ug/ml by Ellman method after 24 hrs (reference value: 39.82 +/- 4.20 nmol/mg of protein); type: functional
MCF7 [36] = test: Effect on DNA level in human MCF7 cells assessed per 10 '6 cells at 2 ug/ml after 24 hrs (reference value: 6.80 +/- 0.70 ug/10^6 cells); type: functional; method in brief: as §1

SMILES | Activity (MCF7 [1]) | Activity (MCF7 [2]) | Activity (MCF7 [3]) | Activity (MCF7 [4]) | Activity (MCF7 [5]) | Activity (MCF7 [6]) | Activity (MCF7 [7]) | Activity (MCF7 [8]) | Activity (MCF7 [9]) | Activity (MCF7 [10]) | Activity (MCF7 [11]) | Activity (MCF7 [12]) | Activity (MCF7 [13]) | Activity (MCF7 [14]) | Activity (MCF7 [15]) | Activity (MCF7 [16]) | Activity (MCF7 [17]) | Activity (MCF7 [18]) | Activity (MCF7 [19]) | Activity (MCF7 [20]) | other results
COCCSc1ncnc2c1cnn2-c1nc(C)nc2sc3c(c12)-c1ccccc1CC3 | 30.75 nmol | 310 U/mg protein | Dose-dependent effect | 3 U/mg protein | 66.8 nmol | Dose-dependent effect | 5.21 µg/10^6 cells | Dose-dependent effect | Dose-dependent effect | 20.95 nmol | Dose-dependent effect | Dose-dependent effect | 136 U/mg protein | 2.5 µg/10^6 cells | 45.77 nmol | 15.6 nmol | 4 U/mg protein | 105 U/mg protein | 3.4 U/mg protein | 4.8 µg/10^6 cells | Activity (MCF7 [21]): 58.5 nmol; Activity (MCF7 [22]): 3.9 U/mg protein; Activity (MCF7 [23]): 6.2 µg/10^6 cells; Activity (MCF7 [24]): 310 U/mg protein; Activity (MCF7 [25]): 2.96 µg/10^6 cells; Activity (MCF7 [26]): Dose-dependent effect; Activity (MCF7 [27]): 3.44 µg/10^6 cells; Activity (MCF7 [28]): 2.1 U/mg protein; Activity (MCF7 [29]): 2.9 U/mg protein; Activity (MCF7 [30]): 6 U/mg protein; Activity (MCF7 [31]): 18.75 nmol; Activity (MCF7 [32]): 5.72 µg/10^6 cells; Activity (MCF7 [33]): 5.65 U/mg protein; Activity (MCF7 [34]): Dose-dependent effect; IC50 (MCF7 [34]): 4.3 µg/mL (≈ 9.34 µM); Activity (MCF7 [35]): 23.6 nmol; Activity (MCF7 [36]): 4 µg/10^6 cells
Cc1nc(-n2ncc3c(=O)[nH]cnc32)c2c3c(sc2n1)CCc1ccccc1-3 | 32 nmol | 290 U/mg protein | Dose-dependent effect | 2.8 U/mg protein | 60.3 nmol | Dose-dependent effect | 5.81 µg/10^6 cells | Dose-dependent effect | Dose-dependent effect | 18.66 nmol | Dose-dependent effect | Dose-dependent effect | 126 U/mg protein | 2.7 µg/10^6 cells | 40.6 nmol | 16 nmol | 3.11 U/mg protein | 95.6 U/mg protein | 3.6 U/mg protein | 5.25 µg/10^6 cells | Activity (MCF7 [21]): 52 nmol; Activity (MCF7 [22]): 4 U/mg protein; Activity (MCF7 [23]): 7.6 µg/10^6 cells; Activity (MCF7 [24]): 240 U/mg protein; Activity (MCF7 [25]): 3 µg/10^6 cells; Activity (MCF7 [26]): Dose-dependent effect; Activity (MCF7 [27]): 3.8 µg/10^6 cells; Activity (MCF7 [28]): 2.3 U/mg protein; Activity (MCF7 [29]): 2.65 U/mg protein; Activity (MCF7 [30]): 6.9 U/mg protein; Activity (MCF7 [31]): 17.7 nmol; Activity (MCF7 [32]): 6.4 µg/10^6 cells; Activity (MCF7 [33]): 5.5 U/mg protein; Activity (MCF7 [34]): Dose-dependent effect; IC50 (MCF7 [34]): 4.4 µg/mL (≈ 11.4 µM); Activity (MCF7 [35]): 27.9 nmol; Activity (MCF7 [36]): 4.2 µg/10^6 cells
CCOCCSc1ncnc2c1cnn2-c1nc(C)nc2sc3c(c12)-c1ccccc1CC3 | 30.3 nmol | 251 U/mg protein | Dose-dependent effect | 4 U/mg protein | 55 nmol | Dose-dependent effect | 6.5 µg/10^6 cells | Dose-dependent effect | Dose-dependent effect | 25 nmol | Dose-dependent effect | Dose-dependent effect | 115 U/mg protein | 3 µg/10^6 cells | 30.5 nmol | 18.6 nmol | 6 U/mg protein | 85.7 U/mg protein | 4.5 U/mg protein | 6.2 µg/10^6 cells | Activity (MCF7 [21]): 40 nmol; Activity (MCF7 [22]): 5.2 U/mg protein; Activity (MCF7 [23]): 7.9 µg/10^6 cells; Activity (MCF7 [24]): 190 U/mg protein; Activity (MCF7 [25]): 3.75 µg/10^6 cells; Activity (MCF7 [26]): Dose-dependent effect; Activity (MCF7 [27]): 4.2 µg/10^6 cells; Activity (MCF7 [28]): 3.2 U/mg protein; Activity (MCF7 [29]): 5.25 U/mg protein; Activity (MCF7 [30]): 7.35 U/mg protein; Activity (MCF7 [31]): 20.25 nmol; Activity (MCF7 [32]): 7 µg/10^6 cells; Activity (MCF7 [33]): 7 U/mg protein; Activity (MCF7 [34]): Dose-dependent effect; IC50 (MCF7 [34]): 6.4 µg/mL (≈ 13.5 µM); Activity (MCF7 [35]): 30 nmol; Activity (MCF7 [36]): 4.6 µg/10^6 cells
